Experimental data as given in ChEMBL document CHEMBL3045504, “Activity of 1,4-benzoquinones against formosan subterranean termites (Coptotermes formosanus)” (2008).

Assays:
Format in all cases: functional
Coptotermes formosanus [1] = assay: Termiticidal activity against Coptotermes formosanus placed on 1 % wt/wt compound treated filter paper assessed as termite mortality measured 21 days post compound exposure
Coptotermes formosanus [2] = assay: Termiticidal activity against Coptotermes formosanus placed on 1 % wt/wt compound treated filter paper assessed as termite mortality measured 11 days post compound exposure
Coptotermes formosanus [3] = assay: Antifeedant activity against Coptotermes formosanus placed on 1 % wt/wt compound treated filter paper assessed as filter paper consumption measured 21 days post compound exposure (reference value: 54.4 +/- 20.7 mg)
Coptotermes formosanus [4] = assay: Termiticidal activity against Coptotermes formosanus placed on 1 % wt/wt compound treated filter paper assessed as termite mortality measured 3 days post compound exposure
Coptotermes formosanus [5] = assay: Antifeedant activity against Coptotermes formosanus placed on 0.5 % wt/wt compound treated filter paper assessed as filter paper consumption measured 21 days post compound exposure (reference value: 54.4 +/- 20.7 mg)
Coptotermes formosanus [6] = assay: Termiticidal activity against Coptotermes formosanus placed on 0.05 % wt/wt compound treated filter paper assessed as termite mortality measured 6 days post compound exposure
Procedure, shortened: (§1)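 Treated filter paper disks moistened with 100 µL water; 20 C. formosanus workers (third instar or greater) plus 1 soldier per dish from field colonies kept on spruce, ca. 100% RH, 26.6 °C. Daily mortality scored for 3 weeks; cumulative percent mortality from four replicates, each a different colony; water-only controls; ANOVA, protected Fisher LSD (P < 0.05) after arcsine square-root transform.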

Coptotermes formosanus [7] = assay: Termiticidal activity against Coptotermes formosanus placed on 0.5 % wt/wt compound treated filter paper assessed as termite mortality measured 17 days post compound exposure; procedure, shortened: as §1
Coptotermes formosanus [8] = assay: Termiticidal activity against Coptotermes formosanus placed on 0.001 % wt/wt compound treated filter paper assessed as termite mortality measured 6 days post compound exposure; procedure, shortened: as §1
Coptotermes formosanus [9] = assay: Termiticidal activity against Coptotermes formosanus placed on 0.01 % wt/wt compound treated filter paper assessed as termite mortality measured 11 days post compound exposure; procedure, shortened: as §1
Coptotermes formosanus [10] = assay: Termiticidal activity against Coptotermes formosanus placed on 0.001 % wt/wt compound treated filter paper assessed as termite mortality measured 17 days post compound exposure; procedure, shortened: as §1
Coptotermes formosanus [11] = assay: Antifeedant activity against Coptotermes formosanus placed on 0.001 % wt/wt compound treated filter paper assessed as filter paper consumption measured 21 days post compound exposure
Coptotermes formosanus [12] = assay: Termiticidal activity against Coptotermes formosanus placed on 0.5 % wt/wt compound treated filter paper assessed as termite mortality measured 13 days post compound exposure; procedure, shortened: as §1
Coptotermes formosanus [13] = assay: Termiticidal activity against Coptotermes formosanus placed on 0.1 % wt/wt compound treated filter paper assessed as termite mortality measured 17 days post compound exposure; procedure, shortened: as §1
Coptotermes formosanus [14] = assay: Termiticidal activity against Coptotermes formosanus placed on 0.01 % wt/wt compound treated filter paper assessed as termite mortality measured 6 days post compound exposure; procedure, shortened: as §1
Coptotermes formosanus [15] = assay: Termiticidal activity against Coptotermes formosanus placed on 0.1 % wt/wt compound treated filter paper assessed as termite mortality measured 21 days post compound exposure; procedure, shortened: as §1
Coptotermes formosanus [16] = assay: Antifeedant activity against Coptotermes formosanus placed on 1 % wt/wt compound treated filter paper assessed as filter paper consumption measured 21 days post compound exposure (reference value: 85 +/- 15.1 mg)
Coptotermes formosanus [17] = assay: Termiticidal activity against Coptotermes formosanus placed on 0.1 % wt/wt compound treated filter paper assessed as termite mortality measured 11 days post compound exposure; procedure, shortened: as §1
Coptotermes formosanus [18] = assay: Termiticidal activity against Coptotermes formosanus placed on 0.01 % wt/wt compound treated filter paper assessed as termite mortality measured 9 days post compound exposure; procedure, shortened: as §1
Coptotermes formosanus [19] = assay: Termiticidal activity against Coptotermes formosanus placed on 0.01 % wt/wt compound treated filter paper assessed as termite mortality measured 21 days post compound exposure; procedure, shortened: as §1
Coptotermes formosanus [20] = assay: Termiticidal activity against Coptotermes formosanus placed on 0.05 % wt/wt compound treated filter paper assessed as termite mortality measured 21 days post compound exposure; procedure, shortened: as §1
Coptotermes formosanus [21] = assay: Antifeedant activity against Coptotermes formosanus placed on 0.1 % wt/wt compound treated filter paper assessed as filter paper consumption measured 21 days post compound exposure (reference value: 54.4 +/- 20.7 mg)
Coptotermes formosanus [22] = assay: Termiticidal activity against Coptotermes formosanus placed on 0.5 % wt/wt compound treated filter paper assessed as termite mortality measured 9 days post compound exposure; procedure, shortened: as §1
Coptotermes formosanus [23] = assay: Termiticidal activity against Coptotermes formosanus placed on 0.5 % wt/wt compound treated filter paper assessed as termite mortality measured 6 days post compound exposure; procedure, shortened: as §1
Coptotermes formosanus [24] = assay: Antifeedant activity against Coptotermes formosanus placed on 0.01 % wt/wt compound treated filter paper assessed as filter paper consumption measured 21 days post compound exposure
Coptotermes formosanus [25] = assay: Antifeedant activity against Coptotermes formosanus placed on 0.05 % wt/wt compound treated filter paper assessed as filter paper consumption measured 21 days post compound exposure
Coptotermes formosanus [26] = assay: Termiticidal activity against Coptotermes formosanus placed on 0.01 % wt/wt compound treated filter paper assessed as termite mortality measured 17 days post compound exposure; procedure, shortened: as §1
Coptotermes formosanus [27] = assay: Termiticidal activity against Coptotermes formosanus placed on 0.01 % wt/wt compound treated filter paper assessed as termite mortality measured 13 days post compound exposure; procedure, shortened: as §1
Coptotermes formosanus [28] = assay: Termiticidal activity against Coptotermes formosanus placed on 0.001 % wt/wt compound treated filter paper assessed as termite mortality measured 21 days post compound exposure; procedure, shortened: as §1
Coptotermes formosanus [29] = assay: Termiticidal activity against Coptotermes formosanus placed on 0.5 % wt/wt compound treated filter paper assessed as termite mortality measured 21 days post compound exposure; procedure, shortened: as §1
Coptotermes formosanus [30] = assay: Termiticidal activity against Coptotermes formosanus placed on 0.1 % wt/wt compound treated filter paper assessed as termite mortality measured 9 days post compound exposure; procedure, shortened: as §1
Coptotermes formosanus [31] = assay: Termiticidal activity against Coptotermes formosanus placed on 0.5 % wt/wt compound treated filter paper assessed as termite mortality measured 11 days post compound exposure; procedure, shortened: as §1
Coptotermes formosanus [32] = assay: Termiticidal activity against Coptotermes formosanus placed on 0.05 % wt/wt compound treated filter paper assessed as termite mortality measured 9 days post compound exposure; procedure, shortened: as §1
Coptotermes formosanus [33] = assay: Termiticidal activity against Coptotermes formosanus placed on 0.001 % wt/wt compound treated filter paper assessed as termite mortality measured 11 days post compound exposure; procedure, shortened: as §1
Coptotermes formosanus [34] = assay: Termiticidal activity against Coptotermes formosanus placed on 0.05 % wt/wt compound treated filter paper assessed as termite mortality measured 11 days post compound exposure; procedure, shortened: as §1
Coptotermes formosanus [35] = assay: Termiticidal activity against Coptotermes formosanus placed on 0.1 % wt/wt compound treated filter paper assessed as termite mortality measured 13 days post compound exposure; procedure, shortened: as §1
Coptotermes formosanus [36] = assay: Termiticidal activity against Coptotermes formosanus placed on 0.001 % wt/wt compound treated filter paper assessed as termite mortality measured 9 days post compound exposure; procedure, shortened: as §1
Coptotermes formosanus [37] = assay: Termiticidal activity against Coptotermes formosanus placed on 0.05 % wt/wt compound treated filter paper assessed as termite mortality measured 17 days post compound exposure; procedure, shortened: as §1
Coptotermes formosanus [38] = assay: Termiticidal activity against Coptotermes formosanus placed on 0.001 % wt/wt compound treated filter paper assessed as termite mortality measured 13 days post compound exposure; procedure, shortened: as §1
Coptotermes formosanus [39] = assay: Termiticidal activity against Coptotermes formosanus placed on 0.05 % wt/wt compound treated filter paper assessed as termite mortality measured 13 days post compound exposure; procedure, shortened: as §1
Coptotermes formosanus [40] = assay: Termiticidal activity against Coptotermes formosanus placed on 0.1 % wt/wt compound treated filter paper assessed as termite mortality measured 6 days post compound exposure; procedure, shortened: as §1
Coptotermes formosanus [41] = assay: Antifeedant activity against Coptotermes formosanus placed on 0.5 % wt/wt compound treated filter paper assessed as filter paper consumption measured 21 days post compound exposure (reference value: 44.6 +/- 0.0 mg)
Coptotermes formosanus [42] = assay: Antifeedant activity against Coptotermes formosanus placed on 0.1 % wt/wt compound treated filter paper assessed as filter paper consumption measured 21 days post compound exposure (reference value: 44.6 +/- 0.0 mg)
Coptotermes formosanus [43] = assay: Antifeedant activity against Coptotermes formosanus placed on 0.01 % wt/wt compound treated filter paper assessed as filter paper consumption measured 21 days post compound exposure (reference value: 44.6 +/- 0.0 mg)
Coptotermes formosanus [44] = assay: Antifeedant activity against Coptotermes formosanus placed on 0.001 % wt/wt compound treated filter paper assessed as filter paper consumption measured 21 days post compound exposure (reference value: 44.6 +/- 0.0 mg)
Coptotermes formosanus [45] = assay: Antifeedant activity against Coptotermes formosanus placed on 0.05 % wt/wt compound treated filter paper assessed as filter paper consumption measured 21 days post compound exposure (reference value: 44.6 +/- 0.0 mg)
Coptotermes formosanus [46] = assay: Antifeedant activity against Coptotermes formosanus placed on 1 % wt/wt compound treated filter paper assessed as filter paper consumption measured 21 days post compound exposure (reference value: 15.9 +/- 10.4 mg)

| SMILES | mortality (Coptotermes formosanus [1]) [%] | mortality (Coptotermes formosanus [2]) [%] | mortality (Coptotermes formosanus [4]) [%] | mortality (Coptotermes formosanus [6]) [%] | mortality (Coptotermes formosanus [7]) [%] | mortality (Coptotermes formosanus [8]) [%] | mortality (Coptotermes formosanus [9]) [%] | mortality (Coptotermes formosanus [10]) [%] | mortality (Coptotermes formosanus [12]) [%] | mortality (Coptotermes formosanus [13]) [%] | mortality (Coptotermes formosanus [14]) [%] | mortality (Coptotermes formosanus [15]) [%] | mortality (Coptotermes formosanus [17]) [%] | mortality (Coptotermes formosanus [18]) [%] | mortality (Coptotermes formosanus [19]) [%] | mortality (Coptotermes formosanus [20]) [%] | mortality (Coptotermes formosanus [22]) [%] | mortality (Coptotermes formosanus [23]) [%] | mortality (Coptotermes formosanus [26]) [%] | mortality (Coptotermes formosanus [27]) [%] | also measured |
| --- | --- | --- | --- | --- | --- | --- | --- | --- | --- | --- | --- | --- | --- | --- | --- | --- | --- | --- | --- | --- | --- |
| CC1=CC(=O)C(C)=C(C)C1=O | 36.7 | 18.3 | 0 | – | – | – | – | – | – | – | – | – | – | – | – | – | – | – | – | – | Activity (Coptotermes formosanus [3]): 55.4 mg |
| CC1=CC(=O)C(C(C)C)=CC1=O [THYMOQUINONE] | 100 | 100 | 100 | 0 | 11.7 | 0 | 3.3 | 5 | 10 | 8.3 | 0 | 8.3 | 1.7 | 3.3 | 11.7 | 8.3 | 6.7 | 1.7 | 5 | 5 | Activity (Coptotermes formosanus [5]): 93.1 mg; Activity (Coptotermes formosanus [11]): 80.6 mg; Activity (Coptotermes formosanus [16]): 0 mg; Activity (Coptotermes formosanus [21]): 83.5 mg; Activity (Coptotermes formosanus [24]): 75.4 mg; Activity (Coptotermes formosanus [25]): 74 mg; mortality (Coptotermes formosanus [28]): 5%; mortality (Coptotermes formosanus [29]): 18.3%; mortality (Coptotermes formosanus [30]): 1.7%; mortality (Coptotermes formosanus [31]): 6.7%; mortality (Coptotermes formosanus [32]): 0%; mortality (Coptotermes formosanus [33]): 1.7%; mortality (Coptotermes formosanus [34]): 0%; mortality (Coptotermes formosanus [35]): 6.7%; mortality (Coptotermes formosanus [36]): 1.7%; mortality (Coptotermes formosanus [37]): 6.7%; mortality (Coptotermes formosanus [38]): 1.7%; mortality (Coptotermes formosanus [39]): 6.7%; mortality (Coptotermes formosanus [40]): 0% |
| CCCCCC1=CC(=O)C=C(OC)C1=O [Primin] | 100 | 100 | 87.5 | 3.3 | 100 | 0 | 0 | 1.7 | 96.7 | 40 | 0 | 50 | 28.3 | 0 | 21.7 | 25 | 80 | 56.7 | 10 | 5 | Activity (Coptotermes formosanus [41]): 4.9 mg; Activity (Coptotermes formosanus [42]): 26.8 mg; Activity (Coptotermes formosanus [43]): 48.4 mg; Activity (Coptotermes formosanus [44]): 48.8 mg; mortality (Coptotermes formosanus [28]): 8.3%; mortality (Coptotermes formosanus [29]): 100%; mortality (Coptotermes formosanus [30]): 21.7%; mortality (Coptotermes formosanus [31]): 91.7%; mortality (Coptotermes formosanus [32]): 3.3%; mortality (Coptotermes formosanus [33]): 0%; Activity (Coptotermes formosanus [45]): 42.2 mg; mortality (Coptotermes formosanus [34]): 3.3%; mortality (Coptotermes formosanus [35]): 36.7%; mortality (Coptotermes formosanus [36]): 0%; mortality (Coptotermes formosanus [37]): 8.3%; mortality (Coptotermes formosanus [38]): 0%; Activity (Coptotermes formosanus [46]): 0.1 mg; mortality (Coptotermes formosanus [39]): 5%; mortality (Coptotermes formosanus [40]): 21.7% |
